KDM4C inh: inhibitors of GASC-1 (KDM4C) histone demethylase, primary screen, biochemical, single concentration HTS. Lysine-specific demethylase 4C (Homo sapiens), Q9H3R0. GST-KDM4C 2-372, H3K9me3 peptide, LANCE TR-FRET. inhibition, % at 12.5 µM. actives 0.15% (n = 96,000). AID 720574, 2013;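 active = mean replicate inhibition above about 25%, with at least 55% of replicates also reaching it, limit read from the data, passing the limit was not always enough; inconclusive = only one of those two conditions met; inactive = neither condition met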
Target sequence (Q9H3R0 2-372 limits assumed): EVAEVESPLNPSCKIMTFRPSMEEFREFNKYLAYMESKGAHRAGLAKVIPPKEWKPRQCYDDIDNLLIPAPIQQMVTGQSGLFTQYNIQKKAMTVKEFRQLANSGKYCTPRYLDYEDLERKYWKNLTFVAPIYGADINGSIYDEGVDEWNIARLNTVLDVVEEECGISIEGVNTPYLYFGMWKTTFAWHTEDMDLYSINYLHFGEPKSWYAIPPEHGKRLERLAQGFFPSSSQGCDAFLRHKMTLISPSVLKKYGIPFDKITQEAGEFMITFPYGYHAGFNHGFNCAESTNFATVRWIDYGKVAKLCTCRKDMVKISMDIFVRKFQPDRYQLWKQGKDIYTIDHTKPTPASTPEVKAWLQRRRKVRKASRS
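material = GST-tagged GASC-1 (JMJD2C) catalytic fragment, aa 2-372 | amount = enzyme final amount 10 nM | medium = HEPES buffer, pH 7.5, plus ascorbate | also added = H3K9me3 peptide substrate, Fe(II), 2-oxoglutarate | dosing = single dose | times = 30 min demethylation and 1 h detection at room temperature | detection = LANCE TR-FRET | read-out basis = Fall in 671/618 emission ratio as inhibition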
Pf Dd2 growth: P. falciparum Dd2 growth inhibitors, primary screen, SYBR Green fluorescence, single dose replicates | 72 h; hits give low values | activity change, % at 10 µM | actives 2.3% (n = 94,000); in the data active = activity change below about -80%; inconclusive = no clear call, values can overlap the other calls
T cruzi growth-1: T. cruzi intracellular proliferation inhibitors, primary screen, cell-based, beta-gal Tulahuen parasites, NIH3T3 host, luminescence; actives 5.9% (n = 77,000); T. cruzi beta-gal in NIH3T3, GalScreen luminescence, 90 h; inhibition, % at 8.34 µM;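 active = mean inhibition above about 93%, with at least 55% of replicates each passing it, limit read from the data, passing the limit was not always enough; inconclusive = only one of those two conditions holds; inactive = neither condition holds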
IDH1 R132H inh: inhibitors of IDH1 R132H reductase, primary screen, biochemical, plate reader, single point; diaphorase/resazurin fluorescence, 60 min; inhibition, % at 10 µM; actives 0.18% (n = 70,000); AID 624101, 2012; in the data active = inhibition above about 34%; inconclusive = no clear call, values can overlap the other calls; inactive = below about 11%;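 also: 0% = DMSO and 100% = no enzyme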
T cruzi growth-2: T. cruzi intracellular proliferation inhibitors, confirmation, cell-based, NIH3T3 host, beta-gal parasite, luminescence, cherry-pick. shares compounds with T cruzi growth-1. T. cruzi beta-gal in NIH3T3, GalScreen luminescence, 90 h. inhibition, % at 8.35 µM. actives 72% (n = 5,600). AID 651739, 2012;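 active = mean replicate inhibition above about 95% and at least 55% of replicates individually reaching it, limit read from the data; inconclusive = only one of the two criteria is met; inactive = neither criterion is met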
T cruzi growth-3: inhibitors of intracellular T. cruzi replication, confirmation, NIH3T3 host cells, beta-gal parasites, cherry-pick, set 2; shares compounds with T cruzi growth-1; T. cruzi beta-gal in NIH3T3, GalScreen luminescence, 90 h; inhibition, % at 2.09 µM; actives 21% (n = 5,600); AID 651740, 2012;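 active = mean inhibition above about 95%, with at least 55% of replicates also reaching it, limit read from the data; inconclusive = meets just one of the two conditions; inactive = meets neither condition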;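 also: plate controls were neutral control median for no effect and positive control median for full effect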
NIH3T3 tox: cytotoxicity in mouse NIH/3T3 fibroblasts, confirmation, cytotoxicity control for T. cruzi proliferation inhibitor project, cell-based, cherry-pick, single point | actives 14% (n = 5,600) | cytotoxicity (signal decrease), % at 8.35 µM | shares compounds with T cruzi growth-1 | AID 651742, 2012 | NIH/3T3 viability, CellTiter-Glo ATP luminescence, 90 h;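 active = mean signal decrease across replicates above about 35% based on untreated-well scatter, with enough replicates individually passing, limit read from the data; inconclusive = no rule stated though some were filed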;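 also: 0% = median of neutral control wells and 100% = median of positive control wells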
NIH3T3 tox 2: NIH/3T3 fibroblast cytotoxicity, confirmation, cytotoxicity control, cell-based, cherry-pick, single point, set 2; inhibition, % at 24.9 µM; AID 651744, 2012; actives 56% (n = 5,600); NIH/3T3 viability, CellTiter-Glo ATP luminescence, 90 h; shares compounds with T cruzi growth-1;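 active = mean loss of cell viability signal at or above a set limit, and enough replicates individually reaching it; inconclusive = meets only the mean limit or only the replicate share; inactive = meets neither condition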;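 also: 0% = median of neutral control wells and 100% = median of positive control wells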
* = called active by the depositor; ! = a repeat was not active. This is a sample that favours compounds with a hit; in the whole collection about 5.9% have one here.

What do the screens show for `CCC(=O)N(C)C[C@H]1Oc2cc(C#Cc3ccncc3)ccc2S(=O)(=O)N([C@H](C)CO)C[C@H]1C`?
KDM4C inh: 17; Pf Dd2 growth: -45; T cruzi growth-1: 107*; IDH1 R132H inh: inconclusive; T cruzi growth-2: 38; T cruzi growth-3: 36; NIH3T3 tox: 13; NIH3T3 tox 2: 38*

How did C[C@@H]1CCCCO[C@H](CN(C)Cc2ccc(C(=O)O)cc2)[C@H](C)CN([C@H](C)CO)C(=O)c2cc(NC(=O)Nc3ccc(C(F)(F)F)cc3)ccc2O1 do in these assays?
KDM4C inh: 0; Pf Dd2 growth: -46; T cruzi growth-1: 45

How did CCNC(=O)[C@@H]1[C@@H](CO)[C@@H]2Cn3c(ccc(-c4ccccc4)c3=O)[C@@H]2N1Cc1ccc2c(c1)OCO2 do in these assays?
KDM4C inh: 1; Pf Dd2 growth: 3; T cruzi growth-1: 102*; T cruzi growth-2: 101*; T cruzi growth-3: 0; NIH3T3 tox: -31; NIH3T3 tox 2: 22

How did C[C@H]1CCCCO[C@@H](CN(C)S(=O)(=O)c2ccccc2)[C@@H](C)CN([C@@H](C)CO)C(=O)c2cc(N(C)C)ccc2O1 do in these assays?
KDM4C inh: 0; Pf Dd2 growth: -60; T cruzi growth-1: 107*; IDH1 R132H inh: -1; T cruzi growth-2: 69; T cruzi growth-3: 14; NIH3T3 tox: 19; NIH3T3 tox 2: 17

Results for C[C@@H]1CN([C@H](C)CO)C(=O)c2c(c3ccccc3n2C)-c2ccccc2CO[C@H]1CN(C)S(=O)(=O)c1ccc(F)cc1 ?
KDM4C inh: -3; Pf Dd2 growth: -40; T cruzi growth-1: 63; IDH1 R132H inh: 0

Results for Cc1ccc(-c2ccc([C@H]3[C@H](CO)N4CCCCN(C(=O)c5ccc(F)cc5)C[C@@H]34)cc2)cc1 ?
KDM4C inh: -1; Pf Dd2 growth: 4; T cruzi growth-1: 103*; T cruzi growth-2: inconclusive; T cruzi growth-3: 41; NIH3T3 tox: 22; NIH3T3 tox 2: 106*

How did O=S(=O)(c1ccccc1)N1CCCCN2[C@H](C1)[C@@H](c1ccc(C#Cc3cccnc3)cc1)[C@@H]2CO do in these assays?
KDM4C inh: 4; Pf Dd2 growth: -1; T cruzi growth-1: inconclusive; T cruzi growth-2: inconclusive; T cruzi growth-3: 46; NIH3T3 tox: 0; NIH3T3 tox 2: 24

What do the screens show for `C[C@H](CO)N1C[C@H](C)[C@H](CN(C)Cc2ccc(Oc3ccccc3)cc2)Oc2c(NC(=O)Nc3ccc(F)cc3)cccc2C1=O`?
KDM4C inh: -1; Pf Dd2 growth: 10; T cruzi growth-1: 59; IDH1 R132H inh: -3

What do the screens show for `CO[C@@H]1CN(C)C(=O)c2ccc(NS(=O)(=O)c3cccc(C)c3)cc2OC[C@@H](C)N(Cc2cc(F)ccc2F)C[C@H]1C`?
KDM4C inh: 1; Pf Dd2 growth: -45; T cruzi growth-1: 98*; IDH1 R132H inh: 0; T cruzi growth-2: 106*; T cruzi growth-3: 48; NIH3T3 tox: -15; NIH3T3 tox 2: 2

What do the screens show for `C[C@H]1CCCCO[C@H](CN(C)C(=O)Nc2ccccc2)[C@@H](C)CN([C@@H](C)CO)C(=O)c2cc(NS(=O)(=O)c3ccc(Cl)cc3)ccc2O1`?
KDM4C inh: -3; Pf Dd2 growth: -84*; T cruzi growth-1: inconclusive; T cruzi growth-2: 103*; T cruzi growth-3: 37; NIH3T3 tox: -38; NIH3T3 tox 2: -18

Results for C[C@H](CO)N1C[C@H](C)[C@@H](CN(C)Cc2ccc(Oc3ccccc3)cc2)Oc2c(NC(=O)Nc3ccc(F)cc3)cccc2C1=O ?
KDM4C inh: -2; Pf Dd2 growth: -18; T cruzi growth-1: 126*; IDH1 R132H inh: 1; T cruzi growth-2: 73; T cruzi growth-3: -6; NIH3T3 tox: -25; NIH3T3 tox 2: -7

Results for Cc1ccc(S(=O)(=O)N(C)C[C@H]2OCCCC[C@H](C)Oc3ccc(NS(=O)(=O)c4ccccc4)cc3C(=O)N([C@H](C)CO)C[C@@H]2C)cc1 ?
KDM4C inh: -1; Pf Dd2 growth: -56; T cruzi growth-1: 99; IDH1 R132H inh: 2

Results for CN1C(=O)c2cc(NC(=O)c3cccc(C(F)(F)F)c3)ccc2OC[C@@H]2O[C@@H](CC(=O)NCCN3CCCC3)CC[C@H]21 ?
KDM4C inh: 3; Pf Dd2 growth: -15; T cruzi growth-1: 2

What do the screens show for `C/C=C/c1ccc2c(c1)O[C@@H](CN(C)Cc1ccc(F)cc1)[C@H](C)CN([C@@H](C)CO)S2(=O)=O`?
KDM4C inh: 0; Pf Dd2 growth: -60; T cruzi growth-1: 118*; IDH1 R132H inh: 0; T cruzi growth-2: 99*; T cruzi growth-3: 105*; NIH3T3 tox: 54*; NIH3T3 tox 2: 104*

Results for Cc1ccccc1S(=O)(=O)N1[C@@H](C#N)[C@H](c2ccc(C#CC3CCCC3)cc2)[C@@H]1CO ?
KDM4C inh: -3; Pf Dd2 growth: -55

What do the screens show for `COc1ccc(S(=O)(=O)Nc2ccc3c(c2)C(=O)N([C@H](C)CO)C[C@@H](C)[C@@H](CN(C)Cc2ccc(Cl)c(Cl)c2)O3)cc1`?
KDM4C inh: -1; Pf Dd2 growth: 16; T cruzi growth-1: 72; IDH1 R132H inh: 1

Results for Cc1noc(C)c1S(=O)(=O)N(C)C[C@H]1OCCCC[C@@H](C)Oc2ccc(NC(=O)Nc3ccc(C(F)(F)F)cc3)cc2C(=O)N([C@H](C)CO)C[C@@H]1C ?
KDM4C inh: -2; Pf Dd2 growth: -53; T cruzi growth-1: 110*; IDH1 R132H inh: -1; T cruzi growth-2: 108*; T cruzi growth-3: 102*; NIH3T3 tox: 7; NIH3T3 tox 2: 32*

How did Cc1ccc(S(=O)(=O)N[C@@H]2CC[C@@H](CC(=O)N3CCC(Cc4ccccc4)CC3)O[C@@H]2CO)cc1 do in these assays?
KDM4C inh: -1; Pf Dd2 growth: -15; T cruzi growth-1: 111*; IDH1 R132H inh: 0; T cruzi growth-2: 110*; T cruzi growth-3: 37; NIH3T3 tox: -33; NIH3T3 tox 2: 35*

How did COc1ccccc1NC(=O)CSc1nnc(-c2ccc([N+](=O)[O-])cc2)n1-c1ccccc1 do in these assays?
IDH1 R132H inh: 2

Results for O=C(c1ccc(F)cc1)N1CC[C@@H]2[C@H]1c1cc(C3=CCCCC3)ccc1N[C@@H]2CO ?
KDM4C inh: -1; Pf Dd2 growth: 0; T cruzi growth-1: 11

High-throughput results: PubChem BioAssay, Broad Institute
